Compound activity as filed in PubChem.
This is a sample that favours compounds with a hit; in the whole collection about 1.5% have one here.
CXCR6 block – blocks human CXCR6 beta-arrestin recruitment. 360,000 tested, 0.36% active. CHO-K1 PathHunter CXCR6 beta-arrestin, luminescence. inhibition, % at 20 µM. AID 602244. O00574; in the data active means inhibition above about 34%, passing the limit was not always enough;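 further: antagonist mode with CXCL16 agonist at 10 nM final; 0% = 10 nM CXCL16 with DMSO and 100% = unstimulated wells without agonist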
APJ ag – agonists of human APJ apelin receptor; P35414; 330,000 tested, 0.11% active; activation, % at 20 µM; CHO-K1 APJ PathHunter beta-arrestin, luminescence; 0% DMSO wells, 100% apelin;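 active means activation more than six SD over the plate average, tested at 20 µM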;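 further: 0% = DMSO alone and 100% = apelin-13 at 10 nM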
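Test system: CHO-K1 APJ beta-arrestin complementation cell line | Compound: Single test compound dose, 20 µM final, 1% DMSO | Incubation: Compound 90 min 25 °C, reagent 1 h | Measured by: beta-gal luminescence | Read-out basis: APJ–arrestin association signal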
CCR6 antag – antagonists of human CCR6 receptor. AID 493098. inhibition, % at 20 µM. CHO-K1 CCR6 PathHunter beta-arrestin, luminescence, CCL20-stimulated. 340,000 tested, 0.49% active;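 active means compounds whose inhibition of the agonist-driven luminescence signal at 20 µM reaches about 50%, limit read from the data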;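 further: cells stimulated with CCL20 at 14 nM final; plate controls were DMSO with CCL20 for no effect and DMSO without agonist for full effect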
APJ antag – antagonists of human APJ apelin receptor; 330,000 tested, 0.32% active; AID 2521; CHO-K1 APJ beta-arrestin complementation, luminescence; inhibition, % at 20 µM;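 active means inhibition above about 40% at 20 µM, limit read from the data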;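 further: cells challenged with 10 nM apelin-13 agonist together with compound; plate controls were apelin-13 plus DMSO wells for no effect and DMSO wells lacking apelin-13 for full effect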
EBI2 antag – blocks human EBI2 receptor beta-arrestin signaling | P32249 | AID 651636 | EBI2 beta-arrestin recruitment, luminescence, 7a,25-OHC stimulated | 360,000 tested, 0.81% active | inhibition, % at 5 µM; in the data active means inhibition above about 38%;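 further: enzyme fragment complementation signal reports receptor beta-arrestin coupling in cells; 0% = agonist plus DMSO wells and 100% = wells without agonist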
Target sequence (P32249 whole entry, looked up, the tested form may be a part): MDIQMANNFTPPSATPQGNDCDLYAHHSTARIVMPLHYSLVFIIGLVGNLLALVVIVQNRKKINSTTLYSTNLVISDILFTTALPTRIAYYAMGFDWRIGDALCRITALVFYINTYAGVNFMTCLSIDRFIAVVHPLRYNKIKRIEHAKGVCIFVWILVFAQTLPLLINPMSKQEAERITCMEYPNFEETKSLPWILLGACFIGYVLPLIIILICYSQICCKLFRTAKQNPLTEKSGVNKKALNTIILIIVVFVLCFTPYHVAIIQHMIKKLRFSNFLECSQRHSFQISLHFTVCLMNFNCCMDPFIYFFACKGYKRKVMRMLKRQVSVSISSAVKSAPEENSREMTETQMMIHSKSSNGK
APJ antag confirm – APJ receptor antagonism confirmation; shares compounds with APJ antag; APJ beta-arrestin recruitment, luminescence, antagonist mode; inhibition, % at 20 µM; 950 tested, 66% active; AID 2766; in the data active means inhibition above about 50%
Active calls of the source: *; · = no result given.

SMILES	CXCR6 block	APJ ag	CCR6 antag	APJ antag	EBI2 antag	APJ antag confirm
CC(C)c1ccc(NC(=O)CN2C(=O)COc3ccc(S(=O)(=O)N4CCOCC4)cc32)cc1	8	-4	-1	45*	-10	-13
COC(=O)c1cc(NC(=O)CSc2nnc(N)s2)ccc1Cl	3	-3	4	-20	-14	·
CCCCNC(=O)C1(N2C(=O)c3ccccc3C2=O)CCCC1	6	·	-3	·	-15	·
CCN(CC)CCn1c(NC(=O)c2ccc(Cl)cc2)nc2ccccc21	7	-4	7	-4	6	·
CCn1c(-c2ccccc2)ccc(C#N)c1=O	0	-1	5	50*	4	47
O=C(CSc1nc2c([nH]c3ccccc32)c(=O)n1-c1ccccc1)NCC1CCCO1 (stereo unspecified)	53*	-21	73*	64*	33	83*
COc1cc2ccccc2cc1C(=O)Nc1cccnc1	1	-4	-1	-9	1	·
O=S(=O)(O)c1cc(O)c2c(O)c(N=Nc3cc(Cl)ccc3O)c(S(=O)(=O)O)cc2c1	39	-7	60*	40*	9	70*
O=C(CCCc1ccccc1)N1CCN(C2CCCCC2)CC1	1	-2	3	11	8	·
Cc1ccccc1NC(=O)CCC(=O)OCC(=O)c1cccc([N+](=O)[O-])c1	33	-9	54*	56*	7	98*
O=C(COC(=O)c1ccco1)c1ccc(S(=O)(=O)N2CCCCC2)cc1	30	-28	48	57*	4	65*
COc1cc(/C=C/c2ccc3cccc(OC)c3n2)c(O)c([N+](=O)[O-])c1	42*	-7	54*	44*	25	74*
O=C(COC(=O)c1cnccn1)c1cccc([N+](=O)[O-])c1	32	-13	53*	42*	3	79*
O=C1c2ccccc2C(=O)N1CCc1ccccn1	4	-4	3	7	-4	·
CC(/C=N/n1c(C2CCCCC2)n[nH]c1=S)=C\c1ccccc1	12	-5	33	47*	2	78*
O=C(COC(=O)c1ccccc1)c1ccc(S(=O)(=O)N2CCCCC2)cc1	27	-17	38	27	26	·
O=C(CNS(=O)(=O)c1ccccc1)OCC(=O)c1cccc([N+](=O)[O-])c1	31	-4	47	46*	3	87*
CCCCCCCc1ccc(C2NC(=S)NC3=C2C(=O)c2ccccc23)cc1 (stereo unspecified)	·	-5	13	56*	·	23
C=CCN1C(=O)/C(=C/C=C2/N(CC)c3ccc(S(=O)(=O)N(C)C)cc3N2CC)SC1=S	37	-7	64*	52*	25	107*
CC(C)(C)c1cnnn1-c1ccc(C=O)cc1	-8	-1	-12	7	-7	·
O=C(Nc1ccc(Oc2ccccc2)cc1)c1ccc2nc([C@@H]3O[C@H](CO)[C@H](O)[C@H](O)[C@H]3O)[nH]c2c1	0	·	·	·	-3	·
COc1ccc2[nH]c(=O)cc(C(=O)O)c2c1	0	0	6	-4	-7	·
Cn1c(=O)n(CC(=O)NCC2CCCO2)c(=O)c2c3c(sc21)COC(C)(C)C3 (stereo unspecified)	0	-4	28	10	-4	·
CSc1ncc(Cl)c(C(=O)Nc2ccc(S(=O)(=O)Nc3nccc(C)n3)cc2)n1	4	-8	20	10	3	·
COc1cc(C(=O)N2CCCCC2c2cc(C(=O)Nc3ccccc3Cl)no2)cc(OC)c1C (stereo unspecified)	11	·	·	·	18	·
SMILES	CXCR6 block	APJ ag	CCR6 antag	APJ antag	EBI2 antag	APJ antag confirm
COc1cc(/C=C/C(=O)CC(=O)/C=C/c2ccc(O)c(OC)c2)ccc1O	37	-10	66*	62*	14	93*
CCN(CC)S(=O)(=O)c1ccc2oc(SCC(=O)Nc3cc(C)on3)nc2c1	12	-10	·	43*	6	53*
Cc1ccc(/C=C2/NC(=O)N(Cc3ccccc3)C2=O)o1	8	-9	13	61*	-2	37
OC(COc1ccc(Br)cc1)Cn1ccnc1 (stereo unspecified)	4	-2	4	2	7	·
COc1ccccc1NS(=O)(=O)c1cc([N+](=O)[O-])ccc1N/N=C/c1c(C)[nH]c2ccccc12	46*	-13	58*	58*	39*	84*
Cc1ccc(C(=O)CC(=O)c2ccc(C(C)(C)C)cc2)cc1	-6	-3	22	-2	16	·
CC(C)NC(=O)C1(C)CN(S(C)(=O)=O)CC(=O)N1CCc1ccc(O)cc1 (stereo unspecified)	·	·	·	·	-1	·
Cc1cc(C)c2c(CN3CCCCC3)cc(=O)oc2c1	-2	-1	18	43*	6	22
CCOC(=O)CCS(=O)(=O)c1nc(-c2ccccc2)cc(C(F)(F)F)n1	29	1	34	36	27	·
O=C1c2cccc3c(Nc4ccccc4Cl)c([N+](=O)[O-])cc(c23)C(=O)N1CCO	40*	-7	65*	53*	13	84*
COc1cc(C=C2C(=O)c3ccccc3C2=O)cc(OC)c1	4	-1	18	3	-1	·
O=C(C1=C(O)C(=O)N(CCN2CCOCC2)C1c1cccs1)c1cc2ccccc2o1 (stereo unspecified)	11	-7	23	56*	7	28
CCOC(=O)c1cnc2c(cnn2C)c1NCCC(O)C(F)(F)F (stereo unspecified)	4	0	9	48*	-6	33
O=C(CCC(=O)OCC(=O)c1cccc([N+](=O)[O-])c1)Nc1ccccc1Cl	30	-13	62*	68*	12	112*
O=C(NC(=S)Nc1ccc(Oc2ccccc2)cc1)c1ccc(Cl)cc1	28	0	46	16	-7	·
O=C1C2C3C=CC(C3)C2C(=O)N1/N=C/c1cc(Br)cc([N+](=O)[O-])c1O (stereo unspecified)	37	-5	54*	42*	11	52*
CCN1C=C(Cc2cccs2)C2=C(C1)C(c1cccs1)C(C#N)=C(N)O2 (stereo unspecified)	9	-4	32	41*	6	-14
C#Cc1ccc(CN2CCC(C(=O)Nc3ccc(Oc4ccccc4)nc3)CC2)cc1	-2	-3	13	17	28	·
Cn1nnc(NC(=S)NC(=O)c2cccc3ccccc23)n1	36	-10	35	51*	-1	86*
CN(C)c1ccc(N=Nc2ccc(S(=O)(=O)O)cc2)c2ccccc12	42*	-8	62*	41*	12	92*
O=C(Nc1cccc2ncccc12)c1ccc(OCc2ccccc2)cc1	-7	3	-17	-21	9	·
CC(C)(C)c1cc(Br)c(O)c(N=Nc2ccc(S(=O)(=O)N3CCOCC3)cc2)c1	29	-3	52*	44*	16	46
Cc1ccc(C)c(-c2cc(C(=O)NNC(=S)NCC(C)C)c3ccccc3n2)c1	3	-7	35	45*	4	28
NS(=O)(=O)c1ccc(N=Nc2c[nH]c(=O)c(O)c2)cc1	44*	-10	71*	53*	14	90*
